# Experimental data: ChEMBL document CHEMBL4002547, “Aminopurine and aminoquinazoline scaffolds for development of potential dengue virus inhibitors” (Eur J Med Chem, 2017)
# What was measured:
# [1] = Cytotoxicity against African green monkey Vero B cells assessed as decrease in cell viability by MTS/PMS assay; type: cell-based; conditions: chlorocebus sabaeus
# Method in brief: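 Vero B cells (African green monkey kidney, ECACC) were incubated for 7 days with serial compound dilutions without virus. Toxicity was quantified by the MTS/PMS method, and CC50 is the compound concentration giving 50% cytotoxicity.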
# [2] = system: dengue virus type 2; experiment: Antiviral activity against Dengue virus serotype 2 infected in African green monkey Vero B cells assessed as inhibition of viral RNA replication after 4 days by RT-qPCR method; type: functional; conditions: 96 h, read-out: ED50 (the source's name)
# [3] = Selectivity index, ratio of CC50 for African green monkey Vero B cells to EC50 for Dengue virus serotype 2 infected in African green monkey Vero B cells; type: toxicity; conditions: read-out: Ratio CC50/EC50
# Method in brief: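 In a CPE-reduction assay, DENV-2 in Vero B cells was run over 7 days with serial compound dilutions, with and without virus. EC50 (inhibition of virus-induced CPE) and CC50 come from microscopic scoring, with MTS/PMS also used for toxicity. The index is CC50/EC50.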
# [4] = system: dengue virus type 2; experiment: Antiviral activity against Dengue virus serotype 2 by human cell-based assay; type: functional
# [5] = Inhibition of Dengue virus serotype 2 N-terminal His6-tagged NS5 RdRp activity expressed in baculovirus expression system using poly(C)/5'-biotinylated oligo (G)20 as template/primer assessed as inhibition of [3H]GTP incorporation after 20 mins by scintillation proximity assay; design: species or system dengue virus type 2
# [6] = Cytotoxicity against African green monkey Vero B cells assessed as decrease in cell viability by microscopic method; type: cell-based; conditions: chlorocebus sabaeus
# Method in brief: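 Uninfected Vero B cells were exposed for 7 days to serial compound dilutions. Wells were inspected microscopically for changes in host cell morphology, and CC50 was calculated from the microscopic scoring data.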
EC50 [2] [µM],EC50 [4] [µM],IC50 [5] [µM],SMILES,CC50 [1] [µM],selectivity ratio [3],CC50 [6] [µM]
28.9,,,Cc1ccc(Nc2nc(Cl)nc3[nH]cnc23)c(-c2cc(C)n[nH]2)c1,> 147,5,
17.6,,,COc1ccc(Cn2cnc3c(Cl)nc(Cl)nc32)cc1,32.4,2,
9.9,,,COc1ccc(Cn2cnc3nc(Cl)nc(Cl)c32)cc1,12.3,1,
33.5,,,Cc1ccc(Nc2nc(Cl)nc3[nH]cnc23)c(Br)c1,> 148,4,
2.6,,,Cc1ccc(Nc2nc(Nc3ccc(C)cc3-c3cc(C)n[nH]3)c3ccccc3n2)cc1,5.8,2,
,0.119,,Clc1ccc(-c2ccc(-c3nc(NCc4cccnc4)c4ccccc4n3)s2)cc1,,,
,,0.7,O=C(O)c1ccccc1NS(=O)(=O)c1cccc(-c2cnn(Cc3ccccc3)c2)c1,,,
7.2,,,COc1ccc(Cn2cnc3c(Nc4ccc(C)cc4Br)nc(Cl)nc32)cc1,> 109,15,63
9.2,,,Cc1ccc(Nc2nc(Cl)nc3ccccc23)c(-c2cc(C)n[nH]2)c1,97,11,
1.9,,,COc1ccc(Cn2cnc3c(Nc4ccc(C)cc4-c4cc(C)n[nH]4)nc(Cl)nc32)cc1,> 109,58,10
6.7,,,Cc1ccc(Nc2nc(Nc3ccc(F)cc3)nc3ccccc23)c(-c2cc(C)n[nH]2)c1,8.7,1,
10.9,,,Cc1ccc(Nc2nc(Cl)nc3ccccc23)c(Br)c1,> 144,13,32
